Assay results as given in ChEMBL document CHEMBL2429863, “Cytotoxic deoxybenzoins and diphenylethylenes from Arundina graminifolia” (J Nat Prod, 2013).

Assays:
Assay type in all cases: functional, cell-based
[1] = Cytotoxicity against human SH-SY5Y cells after 48 hrs by MTT assay
In short: (§1)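 Tumor cells from ATCC, grown in RPMI1640 or DMEM with 10% FBS at 37 °C, 5% CO2. Adherent cells plated and allowed to attach 12 h; suspension cells seeded just before dosing at 1 × 10^5 cells/mL. Compounds at various concentrations in triplicate for 48 h; paclitaxel positive control. MTT added for 4 h at 37 °C, then lysis with 20% SDS–50% DMF; formazan read colorimetrically.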

NB-4 = test: Cytotoxicity against human NB4 cells after 48 hrs by MTT assay; conditions: NB-4, 48 h; in short: as §1
PC-3 = test: Cytotoxicity against human PC3 cells after 48 hrs by MTT assay; conditions: PC-3, 48 h; in short: as §1
MCF7 = test: Cytotoxicity against human MCF7 cells after 48 hrs by MTT assay; conditions: MCF7, 48 h; in short: as §1
A549 = test: Cytotoxicity against human A549 cells after 48 hrs by MTT assay; conditions: A549, 48 h; in short: as §1

| SMILES | IC50 [1] | IC50 (NB-4) | IC50 (PC-3) | IC50 (MCF7) | IC50 (A549) |
| --- | --- | --- | --- | --- | --- |
| CC(C)CCC(=O)c1c(O)cc(CC(=O)c2ccccc2)cc1O | 3.2 µM | 2.1 µM | 6.8 µM | 5.5 µM | 5.2 µM |
| COc1ccc(C(=O)Cc2cc(O)c(C(=O)CCC(C)C)c(O)c2)cc1 | > 10 µM | > 10 µM | > 10 µM | > 10 µM | > 10 µM |
| CC(=O)O[C@H]1C(=O)[C@@]2(C)[C@H]([C@H](OC(=O)c3ccccc3)[C@]3(O)C[C@H](OC(=O)[C@H](O)[C@@H](NC(=O)c4ccccc4)c4ccccc4)C(C)=C1C3(C)C)[C@]1(OC(C)=O)CO[C@@H]1C[C@@H]2O [PACLITAXEL] | 0.2 µM | – | – | – | – |
| COc1ccc(C(=O)Cc2cc(OC)c3c(c2)OC(C)(C)CC3=O)cc1 | > 10 µM | > 10 µM | > 10 µM | 8.5 µM | 6.4 µM |
| COc1ccc(C(=O)Cc2cc(O)c3c(c2)OC(C)(C)CC3=O)cc1 | > 10 µM | > 10 µM | > 10 µM | > 10 µM | > 10 µM |
| CC(C)c1cc(=O)c2c(O)cc(CC(=O)c3ccccc3)cc2o1 | > 10 µM | > 10 µM | > 10 µM | > 10 µM | > 10 µM |
| COc1ccc(C(=O)Cc2cc(O)c3c(c2)OCC(C)=CC3=O)cc1 | > 10 µM | > 10 µM | > 10 µM | > 10 µM | > 10 µM |
| COc1cc(/C=C/c2cc(O)c(CCO)c(O)c2)cc(OC)c1 | 6.2 µM | 4.8 µM | 8.7 µM | 5.9 µM | 5.5 µM |
| OCCc1c(O)cc(/C=C/c2cc(O)cc(O)c2)cc1O | 7.8 µM | 5.5 µM | 5.6 µM | 6.4 µM | 8.1 µM |
| COc1cc(/C=C/c2cc(O)cc(O)c2)cc(O)c1CCO | 4.5 µM | 3.3 µM | 2.2 µM | 5.3 µM | 6.5 µM |
| CC1=CC(=O)c2c(O)cc(CC(=O)c3ccc(O)cc3)cc2OC1 | 1.8 µM | 7.6 µM | 3.4 µM | 5.4 µM | 2.2 µM |
| CC(=O)Oc1cc(CC(=O)c2ccccc2)cc2oc(C(C)C)cc(=O)c12 | > 10 µM | > 10 µM | > 10 µM | > 10 µM | > 10 µM |
